The values below come from paper PMC3601665 (Molecular pharmaceutics, 2012).

One data set deals with PC3 cells. The experiment in a line: Cytotoxicity assay. The class given is cell-based. Conditions: read-out: IC50 (Mean ± SE); PC3, PSMA negative, 72 h, n=6. The gist of the method: (§1)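 DU145 and LNCaP were grown in RPMI-1640 and PC3 in F-12K, all with 10 % FBS. Cells were seeded at 5,000 per well. After 12 h, test compound (free or micelle-loaded) in PBS was added at 0, 0.1, 1, 5, 10, 50 or 100 μM. PBS and TCA served as negative and positive controls. After 72 h, 55-μM resazurin solution was added for 4 h at 37 °C, then resorufin fluorescence was read (ex 560/em 590 nm). IC50 was taken as the midpoint between controls on each plate.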

The next data set concerns LNCaP cells. The experiment in a line: Cytotoxicity assay. Type of data set: cell-based. The following applies: for selective cytotoxicity: LNCaP versus DU145 and PC3; for IC50: read-out: IC50 (Mean ± SE), LNCaP, PSMA positive, PTEN-deficient, 72 h, n=6. The gist of the method: as §1
The test system of data set [1] is pAkt (Ser-473) in LNCaP cells. The experiment in a line: Western blot assay of Akt phosphorylation. The class given is cell-based. The following applies: 2-μM drug, 100-ng/mL EGF, 30 min, serum-starved LNCaP. The gist of the method:
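Cells were lysed in buffer with protease inhibitors, and protein was quantified by BCA. Equal protein amounts were run on 10 % SDS-PAGE and transferred to nitrocellulose. Blots were probed for phospho-Akt (Ser-473) and total Akt, followed by HRP-conjugated secondary antibodies and chemiluminescent detection.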

A further data set deals with DU145 cells. The experiment in a line: Cytotoxicity assay. Type of data set: cell-based. Conditions: read-out: IC50 (Mean ± SE); DU145, PSMA negative, 72 h, n=6. The gist of the method:
as §1

A further data set deals with cell growth. Conditions: cited from earlier work.

As for `Cc1cc(C(C)N(CCO)c2ccccc2)c2nc(N3CCOCC3)cc(=O)n2c1` (centres unmarked) [BL05], the IC50 stood at 23.4 ± 0.74 µM in the data set with PC3 cells, 4.04 ± 0.11 µM with LNCaP cells and 32.4 ± 0.67 µM in the data set on DU145 cells. For the same molecule, the selective cytotoxicity result in the data set on LNCaP cells is “selective cytotoxicity to LNCaP cells”. In addition, the “phosphorylation of Akt (Ser473)” value in data set [1] is listed as “inhibited phosphorylation of Akt”.

On to `CC1(C)C(=CC=C2CCCC(C=CC3=[N+](CCCCS(=O)(=O)[O-])c4ccc5ccccc5c4C3(C)C)=C2Cl)N(CCCCS(=O)(=O)[O-])c2ccc3ccccc3c21.[Na+]` [IR-820], for which, in the data set with cell growth, the “concentration at which cell growth is significantly inhibited” value is listed as “greater than 5 μM”.

For `Cc1cc(C(C)Nc2ccccc2)c2nc(N3CCOCC3)cc(=O)n2c1` (centres unmarked) [TGX-221], the values for the half-maximal inhibitory concentration (IC50) in the data set on PC3 cells, in the data set on LNCaP cells and with DU145 cells were 18.2 ± 0.85 µM, 3.98 ± 0.18 µM and 35.6 ± 0.12 µM, respectively. The selective cytotoxicity result in the data set with LNCaP cells is “selective cytotoxicity to LNCaP cells”. The “phosphorylation of Akt (Ser473)” value in data set [1] is listed as “inhibited phosphorylation of Akt”.

Broadly, the IC50 is the midpoint of a concentration-inhibition curve.
